Test results published in ChEMBL document CHEMBL3232894, “Discovery of AMG 925, a FLT3 and CDK4 dual kinase inhibitor with preferential affinity for the activated state of FLT3” (J Med Chem, 2014).
The source made the active and inactive calls. The rule behind the calls is not given here.

Key:
[1] = target: Cyclin-dependent kinase 1/cyclin B1 (Homo sapiens, UniProt P06493); experiment: Inhibition of CDK1/cyclin B (unknown origin) using histone H1 as substrate after 60 mins by scintillation counting analysis in presence of [r-33P]ATP; type: protein-complex assay
[2] = target: T1, Receptor-type tyrosine-protein kinase FLT3 (Homo sapiens, UniProt P36888); experiment: Inhibition of GST-fused human FLT3 cytoplasmic domain (amino acids 564 to 993) using Ulight-JAK1 as substrate after 1 hr by TR-FRET assay
T1 sequence (P36888 whole entry): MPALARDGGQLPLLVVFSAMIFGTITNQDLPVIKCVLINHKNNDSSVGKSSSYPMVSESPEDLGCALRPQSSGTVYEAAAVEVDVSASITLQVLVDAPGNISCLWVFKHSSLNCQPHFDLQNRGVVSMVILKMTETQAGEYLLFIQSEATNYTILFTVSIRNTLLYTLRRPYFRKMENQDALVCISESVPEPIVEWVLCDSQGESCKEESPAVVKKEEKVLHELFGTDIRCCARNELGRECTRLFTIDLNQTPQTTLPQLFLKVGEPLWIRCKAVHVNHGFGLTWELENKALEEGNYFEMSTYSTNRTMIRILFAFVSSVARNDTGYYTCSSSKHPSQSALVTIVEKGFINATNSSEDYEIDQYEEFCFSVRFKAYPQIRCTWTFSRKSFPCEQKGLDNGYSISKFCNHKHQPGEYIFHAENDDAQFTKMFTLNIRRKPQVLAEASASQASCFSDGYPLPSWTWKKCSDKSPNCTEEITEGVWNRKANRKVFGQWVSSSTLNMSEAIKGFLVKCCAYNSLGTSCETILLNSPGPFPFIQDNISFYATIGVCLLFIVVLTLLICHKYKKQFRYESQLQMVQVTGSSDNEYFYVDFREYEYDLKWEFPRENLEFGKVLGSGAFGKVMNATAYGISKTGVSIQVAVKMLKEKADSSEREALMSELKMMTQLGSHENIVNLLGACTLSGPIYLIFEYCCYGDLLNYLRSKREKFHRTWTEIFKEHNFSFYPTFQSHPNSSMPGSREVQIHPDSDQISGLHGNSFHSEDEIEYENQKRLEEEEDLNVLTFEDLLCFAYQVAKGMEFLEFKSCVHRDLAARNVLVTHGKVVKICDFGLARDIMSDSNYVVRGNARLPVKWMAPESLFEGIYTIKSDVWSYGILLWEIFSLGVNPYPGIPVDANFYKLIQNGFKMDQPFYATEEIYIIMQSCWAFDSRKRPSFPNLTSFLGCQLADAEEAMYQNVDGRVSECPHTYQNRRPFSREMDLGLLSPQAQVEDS

COLO 205 = experiment: Antiproliferative activity against Rb-positive human COLO205 cells assessed as incorporation of [14C]thymidine into DNA after 72 hrs by beta-plate counting analysis
Mus musculus [3] = experiment: Toxicity in po dosed CrTac:NCR-Foxn1nu (NCR) nude mouse xenografted with human MOLM13 cells at dose that causing 100% tumor growth inhibition administered qd for 8 days; type: organism-based, MOLM-13; conditions: in vivo, 192 h
How it was run: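 Body weight tracked throughout the 8-day once-daily oral study in NCR nude mice carrying MOLM13 xenografts. Doses were 25, 50, 75 and 150 mg/kg, with a vehicle control.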

[4] = Antiproliferative activity against Rb-negative human MDA-MB-436 cells assessed as incorporation of [3H]thymidine into DNA after 72 hrs by beta-plate counting analysis; type: functional
[5] = Oral bioavailability in rat; type: ADME, organism-based; conditions: in vivo
How it was run: (§1)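 Intravenous and oral (gavage, solution) PK in rat, dog and cynomolgus monkey. The rat vehicle for both routes was water/acetate/tween at pH 4, 96/3/1 (v/v/v). Dog and monkey iv doses used 40% PG aqueous solution at pH 2, and their oral doses used 20% captisol aqueous solution.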

[6] = target: Cyclin-dependent kinase 4/cyclin D1 (Homo sapiens, UniProt P11802); experiment: Inhibition of CDK4/cyclin D1 (unknown origin) using Rb as substrate after 60 mins by scintillation counting analysis in presence of [r-33P]ATP; type: protein-complex assay
MOLM-13 = experiment: Antiproliferative activity against human MOLM13 cells harboring FLT3 ITD mutant assessed as incorporation of [3H]thymidine into DNA after 72 hrs by beta-plate counting analysis; type: functional, cell-based
[7] = Clearance in iv dosed rat; type: ADME, organism-based; conditions: in vivo; how it was run: as §1
Homo sapiens = species: Homo sapiens; experiment: Selectivity ratio of IC50 for CDK1/cyclin B (unknown origin) to IC50 for CDK4/cyclin D1 (unknown origin)
[8] = AUC in rat at 2 mg/kg, po; type: ADME, organism-based; set-up: dose 2 mg/kg, route oral; conditions: plasma
[9] = Drug uptake in CrTac:NCR-Foxn1nu (NCR) nude mouse at 150 mg/kg, po after 3 hrs; type: ADME, organism-based; set-up: dose 150 mg/kg, route oral; conditions: in vivo, read-out: Drug uptake
How it was run: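 Total plasma drug concentration in mouse PK studies, taken 3 h after a 150 mg/kg oral dose.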

Tumour [10] = experiment: Decrease in STAT5 phosphorylation at Tyr694 in tumor of CrTac:NCR-Foxn1nu (NCR) nude mouse xenografted with human MOLM13 cells at 150 mg/kg, po after 3 hrs; type: functional, organism-based; set-up: dose 150 mg/kg; conditions: Neoplasm, MOLM-13
How it was run: (§2)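 MOLM13 tumor-bearing mice received a single oral dose of 50, 75 or 150 mg/kg. Tumors were harvested at 3, 6 and 24 h, and lysates were assayed for pSTAT5 and pRb. Unbound plasma levels were measured at the same time points. Results are mean ± SEM, n = 3 per group and n = 6 for vehicle.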

[11] = Total Cmax in rat at 2 mg/kg, po; type: ADME, organism-based; set-up: dose 2 mg/kg, route oral; conditions: in vivo
Tumour [12] = experiment: Decrease in Rb phosphorylation at Ser780 in tumor of po dosed CrTac:NCR-Foxn1nu (NCR) nude mouse xenografted with human MOLM13 cells after 24 hrs; type: functional, organism-based; conditions: Neoplasm, MOLM-13; how it was run: as §2
Mus musculus [13] = experiment: Unbound Cmax in CrTac:NCR-Foxn1nu (NCR) nude mouse xenografted with human MOLM13 cells at 150 mg/kg, po; type: ADME, organism-based, MOLM-13; set-up: dose 150 mg/kg, route oral; conditions: in vivo
[14] = target: Cyclin-dependent kinase 4 (Homo sapiens, UniProt P11802); experiment: Inhibition of CDK4 in human MOLM13 cells assessed as inhibition of Rb phosphorylation at Ser780 after 24 hrs; type: cell-based, MOLM-13
[15] = target: Receptor-type tyrosine-protein kinase FLT3 (Homo sapiens, UniProt P36888, ITD); experiment: Inhibition of FLT3 ITD mutant in human MOLM13 cells assessed as inhibition of STAT5 phosphorylation at Tyr694 after 24 hrs; type: cell-based, MOLM-13
Cytochrome P450 3A4 = Cytochrome P450 3A4 (Homo sapiens, UniProt P08684); experiment: Inhibition of CYP3A4 (unknown origin); type: ADME
CYP3A4 = CYP3A4 (Homo sapiens, UniProt P08684); experiment: Inhibition of CYP3A4 (unknown origin) at 3 uM; type: ADME
[16] = target: Voltage-gated inwardly rectifying potassium channel KCNH2 (Homo sapiens, UniProt Q12809); experiment: Binding affinity to human ERG
Sequence of Voltage-gated inwardly rectifying potassium channel KCNH2 (Q12809 whole entry): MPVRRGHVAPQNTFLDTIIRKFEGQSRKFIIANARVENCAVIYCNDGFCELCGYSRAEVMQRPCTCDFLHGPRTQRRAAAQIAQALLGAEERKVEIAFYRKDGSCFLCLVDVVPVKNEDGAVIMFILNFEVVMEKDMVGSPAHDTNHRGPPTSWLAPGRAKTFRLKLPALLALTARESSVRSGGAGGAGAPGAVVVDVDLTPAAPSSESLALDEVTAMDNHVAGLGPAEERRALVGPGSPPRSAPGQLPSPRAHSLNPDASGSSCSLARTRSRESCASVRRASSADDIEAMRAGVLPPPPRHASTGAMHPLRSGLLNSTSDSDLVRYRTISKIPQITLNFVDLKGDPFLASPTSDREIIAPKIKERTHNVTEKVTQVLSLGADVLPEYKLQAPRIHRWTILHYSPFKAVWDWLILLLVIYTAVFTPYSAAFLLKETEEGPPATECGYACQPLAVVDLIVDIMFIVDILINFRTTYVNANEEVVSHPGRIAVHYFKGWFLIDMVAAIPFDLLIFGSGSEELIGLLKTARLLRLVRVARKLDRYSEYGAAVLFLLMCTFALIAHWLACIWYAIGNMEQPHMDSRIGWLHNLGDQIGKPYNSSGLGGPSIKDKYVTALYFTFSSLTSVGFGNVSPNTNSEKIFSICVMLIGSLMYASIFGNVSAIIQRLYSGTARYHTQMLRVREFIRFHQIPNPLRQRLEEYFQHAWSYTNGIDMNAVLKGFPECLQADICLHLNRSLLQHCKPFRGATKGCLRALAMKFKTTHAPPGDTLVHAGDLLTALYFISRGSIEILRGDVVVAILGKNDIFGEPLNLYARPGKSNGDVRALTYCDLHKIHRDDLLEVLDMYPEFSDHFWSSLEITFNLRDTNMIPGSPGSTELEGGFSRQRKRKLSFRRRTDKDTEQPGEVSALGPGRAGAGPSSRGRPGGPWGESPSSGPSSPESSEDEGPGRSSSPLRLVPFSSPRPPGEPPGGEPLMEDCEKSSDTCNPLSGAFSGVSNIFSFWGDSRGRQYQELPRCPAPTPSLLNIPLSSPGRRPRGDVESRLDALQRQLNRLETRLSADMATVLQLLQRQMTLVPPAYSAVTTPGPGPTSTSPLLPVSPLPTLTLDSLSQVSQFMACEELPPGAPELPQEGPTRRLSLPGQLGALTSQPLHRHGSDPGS

Sequence of Cyclin-dependent kinase 4/cyclin D1 (P11802 whole entry): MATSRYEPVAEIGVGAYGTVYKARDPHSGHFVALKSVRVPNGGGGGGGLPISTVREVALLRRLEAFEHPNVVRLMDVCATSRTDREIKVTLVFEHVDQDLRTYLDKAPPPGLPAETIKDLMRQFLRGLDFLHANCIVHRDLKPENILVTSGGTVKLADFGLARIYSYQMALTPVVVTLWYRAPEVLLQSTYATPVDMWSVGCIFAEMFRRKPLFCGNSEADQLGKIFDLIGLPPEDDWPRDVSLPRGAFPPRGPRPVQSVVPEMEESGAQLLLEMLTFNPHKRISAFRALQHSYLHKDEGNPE
Sequence of Cyclin-dependent kinase 4/cyclin D1 (P24385 whole entry, further chain): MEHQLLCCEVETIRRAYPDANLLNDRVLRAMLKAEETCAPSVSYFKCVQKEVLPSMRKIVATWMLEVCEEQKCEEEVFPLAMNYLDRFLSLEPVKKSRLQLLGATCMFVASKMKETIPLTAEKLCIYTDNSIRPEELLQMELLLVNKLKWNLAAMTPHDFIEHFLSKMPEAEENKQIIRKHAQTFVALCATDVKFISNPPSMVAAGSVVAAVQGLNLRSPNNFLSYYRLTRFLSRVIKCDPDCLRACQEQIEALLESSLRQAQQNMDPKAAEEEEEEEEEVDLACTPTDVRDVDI
Sequence of Cyclin-dependent kinase 1/cyclin B1 (P06493 whole entry, the tested form may be a part): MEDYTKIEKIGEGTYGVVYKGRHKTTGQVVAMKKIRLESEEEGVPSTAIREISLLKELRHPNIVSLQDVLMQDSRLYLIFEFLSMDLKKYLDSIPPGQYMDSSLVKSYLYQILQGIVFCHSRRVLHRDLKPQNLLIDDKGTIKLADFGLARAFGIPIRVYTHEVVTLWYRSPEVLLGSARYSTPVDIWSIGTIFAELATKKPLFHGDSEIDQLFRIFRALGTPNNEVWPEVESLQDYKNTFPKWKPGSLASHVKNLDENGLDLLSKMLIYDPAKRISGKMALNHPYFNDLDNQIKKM
Sequence of Cyclin-dependent kinase 1/cyclin B1 (P14635 whole entry, further chain, the tested form may be a part): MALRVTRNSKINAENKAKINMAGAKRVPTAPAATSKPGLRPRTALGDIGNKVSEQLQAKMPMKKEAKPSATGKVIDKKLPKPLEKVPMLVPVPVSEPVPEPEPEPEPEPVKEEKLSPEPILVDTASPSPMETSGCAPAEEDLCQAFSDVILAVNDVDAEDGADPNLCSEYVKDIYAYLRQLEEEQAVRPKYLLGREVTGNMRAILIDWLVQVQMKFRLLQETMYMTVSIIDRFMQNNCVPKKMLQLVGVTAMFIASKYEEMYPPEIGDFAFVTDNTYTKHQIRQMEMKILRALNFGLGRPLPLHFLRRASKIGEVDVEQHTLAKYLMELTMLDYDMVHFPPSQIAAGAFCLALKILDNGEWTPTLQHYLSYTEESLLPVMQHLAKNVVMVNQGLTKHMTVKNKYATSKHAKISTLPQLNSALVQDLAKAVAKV
Sequence of Cytochrome P450 3A4 (P08684 whole entry): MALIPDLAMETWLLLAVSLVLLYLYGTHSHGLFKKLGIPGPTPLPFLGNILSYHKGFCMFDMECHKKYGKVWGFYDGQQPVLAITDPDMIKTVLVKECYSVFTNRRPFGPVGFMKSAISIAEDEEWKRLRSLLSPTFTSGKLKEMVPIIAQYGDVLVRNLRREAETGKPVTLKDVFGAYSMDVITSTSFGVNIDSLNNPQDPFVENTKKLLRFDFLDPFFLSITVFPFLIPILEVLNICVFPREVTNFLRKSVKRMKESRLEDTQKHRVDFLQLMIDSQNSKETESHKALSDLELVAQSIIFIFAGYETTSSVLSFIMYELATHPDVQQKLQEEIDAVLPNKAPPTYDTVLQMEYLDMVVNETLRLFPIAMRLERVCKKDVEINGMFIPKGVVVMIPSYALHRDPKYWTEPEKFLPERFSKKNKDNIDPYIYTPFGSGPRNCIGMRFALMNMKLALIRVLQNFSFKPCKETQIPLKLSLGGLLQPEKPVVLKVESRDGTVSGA
Sequence of CYP3A4 (P08684 whole entry): as above
Sequence of Cyclin-dependent kinase 4 (P11802 whole entry): as the sequence (P11802 whole entry) above

Row | Structure (SMILES) | IC50 [1] [µM] | IC50 [2] [µM] | IC50 (COLO 205) [µM] | Activity (Mus musculus [3]) | IC50 [4] [µM] | bioavailability [5] [%] | IC50 [6] [µM] | IC50 (MOLM-13) [µM] | clearance [7] [L/h/kg] | AUC [8] [nM·h] | Cmax [11] [µM] | other results
1 | COc1nc(Nc2ncc3c4ccncc4n([C@H]4CC[C@H](C)CC4)c3n2)ccc1N1CCC(N(C)C)CC1 | 0.79 | 0.0002 | 0.054 | Toxic | 1.12 | 62 | 0.003 | 0.002 | 0.55 |  |  | 
2 | CN(C)C1CCN(c2ccc(Nc3ncc4c5ccncc5n([C@H]5CC[C@H](C)CC5)c4n3)nn2)CC1 | 2.2 | 0.004 | 0.011 |  | 2.15 | 28 | 0.002 | 0.009 | 0.61 | 1570 | 0.13 | Ratio IC50 (Homo sapiens): > 1000; concentration at 3 h [9]: 0.85 µM; inhibition (Tumour [10]): inactive; inhibition (Tumour [12]): Dose-dependent effect; fCmax (Mus musculus [13]): 0.024 µM; IC50 [14]: 0.023 µM; IC50 [15]: 0.052 µM
3 | Clc1nccc2c3cnc(Nc4ccc(N5CCNCC5)cn4)nc3n(C3CCCC3)c12 | 3.3 | 0.005 | 0.063 |  | 2.1 |  | 0.004 | 0.009 | 1.7 |  |  | IC50 (Cytochrome P450 3A4): > 10 µM; inhibition at 3 µM (CYP3A4): < 10%; IC50 [16]: 2 µM
4 | CN(C)C1CCN(c2ccc(Nc3ncc4c5ccncc5n([C@H]5CC[C@H](C)CC5)c4n3)nc2F)CC1 | 2.68 | 0.0006 | 0.016 | Toxic | 1.47 | 88 | 0.001 | 0.013 | 1.2 |  |  | 
5 | C[C@@H](O)CN(C)C1CCN(c2ccc(Nc3ncc4c5ccncc5n([C@H]5CC[C@H](C)CC5)c4n3)nn2)CC1 | 1.54 |  | 0.009 |  | 0.91 | 46 |  | 0.004 | 0.6 | 3240 | 0.28 | 
